# Measurements taken from ChEMBL document CHEMBL1158507, “Development of substituted 6-[4-fluoro-3-(piperazin-1-ylcarbonyl)benzyl]-4,5-dimethylpyridazin-3(2H)-ones as potent poly(ADP-ribose) polymerase-1 (PARP-1) inhibitors active in BRCA deficient cells” (Bioorg Med Chem Lett, 2010).
# Active and inactive are the calls of the source. The rule behind the calls is not given here.
# How the values were obtained:
# [1] = system: HeLa; experiment: Antiproliferative activity against BRCA1 deficient human HeLa cells; format: functional
# Procedure, shortened: (§1)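 Antiproliferation in HeLa cells, BRCA1-deficient and BRCA wild-type lines. Read-out is CC50 in nM. Values are means of at least two experiments.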
# [2] = system: HeLa; experiment: Antiproliferative activity against BRCA1 expressing human HeLa cells; format: functional; procedure, shortened: as §1
# [3] = biological target: CYP3A4 (Homo sapiens, UniProt P08684); experiment: Inhibition of CYP3A4 at 10 uM; format: ADME
# [4] = biological target: Poly [ADP-ribose] polymerase 1 (Homo sapiens, UniProt P09874)
# [5] = system: HeLa; experiment: Selectivity for BRCA1 deficient human HeLa cells over BRCA1 expressing HeLa cells; format: functional
# [6] = Intrinsic clearance in rat liver microsomes; format: ADME, Microsome
# [7] = Clearance in rat; format: ADME, organism-based; details: in vivo
# [8] = Intrinsic clearance in human liver microsomes; format: ADME, Microsome
# [9] = Oral bioavailability in rat; format: ADME, organism-based; details: in vivo
# [10] = system: HeLa; experiment: Antiproliferative activity against BRCA1 deficient human HeLa cells at 5 uM; format: functional, cell-based
# [11] = Drug excretion in iv dosed rat bile after 72 hrs; format: ADME, organism-based; details: read-out: Activity
# [12] = Drug excretion in iv dosed rat urine after 72 hrs; format: ADME, organism-based; details: read-out: Activity
# [13] = Half life in rat; format: ADME, organism-based; details: in vivo
# [14] = Drug excretion in iv dosed rat urine after 24 hrs; format: ADME, organism-based; details: read-out: Activity
# [15] = Volume of distribution at steady state in rat; format: ADME, organism-based; details: in vivo, read-out: Vdss
# [16] = biological target: CYP2D6 (Homo sapiens, UniProt P10635); experiment: Inhibition of CYP2D6 at 10 uM; format: ADME
# [17] = biological target: Voltage-gated inwardly rectifying potassium channel KCNH2 (Homo sapiens, UniProt Q12809); experiment: Inhibition of human ERG
# [18] = Induction of CYP450 at 10 uM relative to refampicin; format: ADME
# Chain of Poly [ADP-ribose] polymerase 1 (P09874 whole entry): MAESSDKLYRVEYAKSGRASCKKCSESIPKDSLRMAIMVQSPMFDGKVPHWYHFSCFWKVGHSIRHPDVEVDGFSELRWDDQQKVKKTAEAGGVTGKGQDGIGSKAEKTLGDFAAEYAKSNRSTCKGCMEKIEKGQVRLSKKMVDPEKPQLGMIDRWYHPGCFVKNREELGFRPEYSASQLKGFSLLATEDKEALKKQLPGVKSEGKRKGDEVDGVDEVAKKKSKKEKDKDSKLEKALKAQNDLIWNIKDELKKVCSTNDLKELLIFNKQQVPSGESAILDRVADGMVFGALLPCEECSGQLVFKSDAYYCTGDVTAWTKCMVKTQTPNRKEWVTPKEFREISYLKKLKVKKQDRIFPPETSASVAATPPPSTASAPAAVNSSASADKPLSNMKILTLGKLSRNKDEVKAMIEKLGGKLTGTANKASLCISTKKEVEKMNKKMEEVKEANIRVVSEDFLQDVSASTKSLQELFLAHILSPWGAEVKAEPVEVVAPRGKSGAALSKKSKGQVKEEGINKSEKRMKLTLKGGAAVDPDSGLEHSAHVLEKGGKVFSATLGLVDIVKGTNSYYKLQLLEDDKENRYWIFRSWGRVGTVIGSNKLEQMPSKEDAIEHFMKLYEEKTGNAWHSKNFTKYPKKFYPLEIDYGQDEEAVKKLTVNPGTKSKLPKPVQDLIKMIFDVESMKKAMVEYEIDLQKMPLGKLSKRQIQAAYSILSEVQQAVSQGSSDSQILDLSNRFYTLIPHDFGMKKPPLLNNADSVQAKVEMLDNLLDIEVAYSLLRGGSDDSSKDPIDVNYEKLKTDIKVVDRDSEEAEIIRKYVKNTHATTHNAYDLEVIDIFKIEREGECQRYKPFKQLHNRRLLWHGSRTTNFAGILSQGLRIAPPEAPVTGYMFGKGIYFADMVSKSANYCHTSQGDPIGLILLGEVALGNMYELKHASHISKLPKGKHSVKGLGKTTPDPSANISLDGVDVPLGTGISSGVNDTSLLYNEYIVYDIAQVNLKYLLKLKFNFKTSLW
# Chain of CYP3A4 (P08684 whole entry): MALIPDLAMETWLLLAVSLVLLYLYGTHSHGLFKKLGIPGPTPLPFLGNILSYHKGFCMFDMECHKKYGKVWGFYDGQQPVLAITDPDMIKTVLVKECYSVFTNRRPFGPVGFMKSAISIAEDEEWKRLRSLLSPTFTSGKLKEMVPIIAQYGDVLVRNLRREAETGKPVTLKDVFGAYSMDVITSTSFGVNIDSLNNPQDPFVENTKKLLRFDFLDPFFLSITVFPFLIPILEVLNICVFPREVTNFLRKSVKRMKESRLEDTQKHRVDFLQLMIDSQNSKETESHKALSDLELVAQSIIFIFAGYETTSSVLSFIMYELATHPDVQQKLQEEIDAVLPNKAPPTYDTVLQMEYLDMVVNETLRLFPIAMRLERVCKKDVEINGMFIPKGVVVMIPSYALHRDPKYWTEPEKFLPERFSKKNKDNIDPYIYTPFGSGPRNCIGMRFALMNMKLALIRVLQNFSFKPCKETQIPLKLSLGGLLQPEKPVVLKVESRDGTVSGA
# Chain of Voltage-gated inwardly rectifying potassium channel KCNH2 (Q12809 whole entry): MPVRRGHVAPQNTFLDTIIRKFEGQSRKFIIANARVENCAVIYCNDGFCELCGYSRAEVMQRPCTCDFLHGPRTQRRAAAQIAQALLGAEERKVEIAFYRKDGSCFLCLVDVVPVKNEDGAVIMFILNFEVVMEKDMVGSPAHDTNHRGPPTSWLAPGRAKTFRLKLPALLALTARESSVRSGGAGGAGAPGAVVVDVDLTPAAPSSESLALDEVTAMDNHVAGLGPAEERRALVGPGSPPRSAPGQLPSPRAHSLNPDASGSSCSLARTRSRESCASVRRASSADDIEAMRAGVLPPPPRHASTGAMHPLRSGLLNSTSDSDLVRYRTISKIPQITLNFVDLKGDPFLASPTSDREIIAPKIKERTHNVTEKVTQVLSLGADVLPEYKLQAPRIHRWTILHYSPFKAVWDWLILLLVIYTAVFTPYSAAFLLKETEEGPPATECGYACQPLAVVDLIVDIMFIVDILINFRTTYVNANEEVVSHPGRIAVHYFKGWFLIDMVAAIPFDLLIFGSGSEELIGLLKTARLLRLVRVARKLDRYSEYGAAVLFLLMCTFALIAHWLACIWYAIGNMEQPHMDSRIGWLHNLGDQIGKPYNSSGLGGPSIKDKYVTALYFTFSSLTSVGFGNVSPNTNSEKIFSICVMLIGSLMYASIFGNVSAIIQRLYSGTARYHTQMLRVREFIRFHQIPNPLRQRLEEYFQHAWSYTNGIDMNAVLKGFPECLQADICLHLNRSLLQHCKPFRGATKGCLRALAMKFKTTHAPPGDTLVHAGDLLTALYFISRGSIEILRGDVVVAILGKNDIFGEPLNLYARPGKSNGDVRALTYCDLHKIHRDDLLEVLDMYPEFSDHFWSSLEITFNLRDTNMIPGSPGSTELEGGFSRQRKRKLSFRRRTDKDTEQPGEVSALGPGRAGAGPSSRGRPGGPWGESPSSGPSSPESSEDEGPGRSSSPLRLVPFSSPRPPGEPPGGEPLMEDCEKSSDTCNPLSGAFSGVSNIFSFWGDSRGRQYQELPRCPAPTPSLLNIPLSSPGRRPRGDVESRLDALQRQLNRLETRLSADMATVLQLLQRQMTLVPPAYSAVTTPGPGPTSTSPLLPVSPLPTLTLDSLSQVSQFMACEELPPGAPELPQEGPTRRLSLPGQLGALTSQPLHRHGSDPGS
# Chain of CYP2D6 (P10635 whole entry): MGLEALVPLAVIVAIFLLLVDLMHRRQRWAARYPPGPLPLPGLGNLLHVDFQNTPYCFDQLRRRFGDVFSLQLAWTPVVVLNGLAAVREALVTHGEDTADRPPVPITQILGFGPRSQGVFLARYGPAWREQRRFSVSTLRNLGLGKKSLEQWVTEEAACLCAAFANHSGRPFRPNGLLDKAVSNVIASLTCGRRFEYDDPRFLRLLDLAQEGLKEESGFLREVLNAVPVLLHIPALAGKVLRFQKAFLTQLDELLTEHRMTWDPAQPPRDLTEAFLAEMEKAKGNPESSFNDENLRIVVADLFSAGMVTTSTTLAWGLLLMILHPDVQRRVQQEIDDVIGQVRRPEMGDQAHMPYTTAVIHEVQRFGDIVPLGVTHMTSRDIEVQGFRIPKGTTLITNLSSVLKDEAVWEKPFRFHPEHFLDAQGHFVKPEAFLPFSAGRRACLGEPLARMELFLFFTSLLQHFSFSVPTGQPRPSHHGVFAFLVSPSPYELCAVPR
Structure (SMILES),CC50 [1] [nM],CC50 [2] [nM],IC50 [4] [nM],further results
CNC1(C(=O)N2CCN(C(=O)c3cc(Cc4n[nH]c(=O)c(C)c4C)ccc3F)CC2)CC1,240,> 5000,–,–
Cc1c(Cc2ccc(F)c(C(=O)N3CCN(C(=O)C4(Cc5ccc(F)cc5)CCCN4)CC3)c2)n[nH]c(=O)c1C (stereo not given),9.1,2700,3.6,inhibition at 10 µM [3]: 73%
CCN1CCCC12CCN(C(=O)c1cc(Cc3n[nH]c(=O)c(C)c3C)ccc1F)CC2,170,> 5000,9.7,–
Cc1c(Cc2ccc(F)c(C(=O)N3CCN(C(=O)[C@]4(Cc5ccc(F)cc5)CCCN4)CC3)c2)n[nH]c(=O)c1C,15,3300,2.5,–
Cc1c(Cc2ccc(F)c(C(=O)N3CCN(C(=O)[C@@]4(C)CCCN4)CC3)c2)n[nH]c(=O)c1C,45,> 5000,1.3,Ratio [5]: 100
Cc1c(Cc2ccc(F)c(C(=O)N3CCN(C(=O)C4(Nc5ccccc5)CCCC4)CC3)c2)n[nH]c(=O)c1C,130,870,3.9,–
CNC(C)(C)C(=O)N1CCN(C(=O)c2cc(Cc3n[nH]c(=O)c(C)c3C)ccc2F)CC1,280,> 5000,3.7,microsomal CLint [6]: 7 µL/min/mg; clearance [7]: 64 mL/min/kg; microsomal CLint [8]: 10 µL/min/mg
Cc1c(Cc2ccc(F)c(C(=O)N3CCN(C(=O)C4(N5CCCC5)CCCC4)CC3)c2)n[nH]c(=O)c1C,89,1500,2.7,–
Cc1c(Cc2ccc(F)c(C(=O)N3CCN(C(=O)C4(C)CCCCN4)CC3)c2)n[nH]c(=O)c1C (stereo not given),2000,> 20000,12,–
Cc1c(Cc2ccc(F)c(C(=O)N3CCN(C(=O)[C@H]4CCCN4)CC3)c2)n[nH]c(=O)c1C,220,> 10000,2.7,–
Cc1c(Cc2ccc(F)c(C(=O)N3CCN(C(=O)C(C)(C)N(C)C)CC3)c2)n[nH]c(=O)c1C,360,> 2500,1.8,–
CCC1(C(=O)N2CCN(C(=O)c3cc(Cc4n[nH]c(=O)c(C)c4C)ccc3F)CC2)CCCN1 (stereo not given),24,16000,3.8,microsomal CLint [6]: 6 µL/min/mg; microsomal CLint [8]: 13 µL/min/mg; bioavailability [9]: < 3%
Cc1c(Cc2ccc(F)c(C(=O)N3CCN(C(=O)C4CCNC4)CC3)c2)n[nH]c(=O)c1C (stereo not given),> 5000,> 5000,3.9,Activity [10]: inactive
Cc1c(Cc2ccc(F)c(C(=O)N3CCN(C(=O)C4(C)CCCN4)CC3)c2)n[nH]c(=O)c1C (stereo not given),90,> 5000,2.8,Ratio [5]: 30; microsomal CLint [6]: < 1 µL/min/mg; dose excreted at 72 h [11]: 3%; dose excreted at 72 h [12]: 82%; clearance [7]: 38 mL/min/kg; microsomal CLint [8]: < 1 µL/min/mg; bioavailability [9]: < 3%
Cc1c(Cc2ccc(F)c(C(=O)N3CCN(C(=O)[C@@]4(Cc5ccc(F)cc5)CCCN4)CC3)c2)n[nH]c(=O)c1C,290,15000,4.2,–
Cc1c(Cc2ccc(F)c(C(=O)N3CCC4(CCCN4)CC3)c2)n[nH]c(=O)c1C,49,> 5000,2.6,half-life [13]: 3.7 h; dose excreted at 24 h [14]: 37%; Vd [15]: 6.7 L/kg; microsomal CLint [6]: < 1 µL/min/mg; clearance [7]: 57 mL/min/kg; microsomal CLint [8]: < 1 µL/min/mg
O=C(c1cc(Cc2c[nH]c(=O)c3cc(Cl)c(Cl)n23)ccc1F)N1CCC2(CCCN2)CC1,48,> 5000,2.5,Ratio [5]: >100; inhibition at 10 µM [16]: 35%; microsomal CLint [6]: 65 µL/min/mg; clearance [7]: 130 mL/min/kg; IC50 [17]: 12000 nM

Structure (SMILES),CC50 [1] [nM],CC50 [2] [nM],IC50 [4] [nM],further results
Cc1c(Cc2ccc(F)c(C(=O)N3CCN(C(=O)[C@@]4(C)CCN4)CC3)c2)n[nH]c(=O)c1C,78,> 40000,3.1,dose excreted at 24 h [14]: 11%; microsomal CLint [6]: < 1 µL/min/mg; microsomal CLint [8]: 3 µL/min/mg; bioavailability [9]: < 3%
Cc1c(Cc2ccc(F)c(C(=O)N3CCC4(CCNC4)CC3)c2)n[nH]c(=O)c1C,> 5000,> 5000,4.7,–
Cc1c(Cc2ccc(F)c(C(=O)N3CCN(C(=O)C4(C)CCCO4)CC3)c2)n[nH]c(=O)c1C (stereo not given),380,11000,2.8,–
Cc1c(Cc2ccc(F)c(C(=O)N3CCN(C(=O)C4(N(C)C)CC4)CC3)c2)n[nH]c(=O)c1C,350,7700,5.7,–
Cc1c(Cc2ccc(F)c(C(=O)N3CCC4(CCN4)CC3)c2)n[nH]c(=O)c1C,> 5000,> 5000,4.6,–
Cc1c(Cc2ccc(F)c(C(=O)N3CCN(C(=O)[C@@H]4CCCN4)CC3)c2)n[nH]c(=O)c1C,3000,> 10000,3.1,–
Cc1c(Cc2ccc(F)c(C(=O)N3CCN(C(=O)C4(NCC5CC5)CCCC4)CC3)c2)n[nH]c(=O)c1C,71,2100,2.4,–
Cc1c(Cc2ccc(F)c(C(=O)N3CCN(C(=O)C4(NCC5CC5)CCC4)CC3)c2)n[nH]c(=O)c1C,24,450,3.2,–
CCNC1(C(=O)N2CCN(C(=O)c3cc(Cc4n[nH]c(=O)c(C)c4C)ccc3F)CC2)CCCC1,91,4000,3.1,–
Cc1c(Cc2ccc(F)c(C(=O)N3CCN(C(=O)C4(NCC5CC5)CCCCC4)CC3)c2)n[nH]c(=O)c1C,170,1900,3.5,–
CNC(C)(C)C(=O)N1CCN(C(=O)c2cc(Cc3c[nH]c(=O)c4cc(Cl)c(Cl)n34)ccc2F)CC1,53,> 5000,2,Activity [18]: 14%; Ratio [5]: >100; inhibition at 10 µM [3]: 25%; microsomal CLint [6]: 122 µL/min/mg; clearance [7]: > 200 mL/min/kg; IC50 [17]: 11000 nM
Cc1c(Cc2ccc(F)c(C(=O)N3CCC4(CCCN4C)CC3)c2)n[nH]c(=O)c1C,100,> 5000,4.5,–
Cc1c(Cc2ccc(F)c(C(=O)N3CCN(C(=O)C4(Cc5ccccc5)CCCN4)CC3)c2)n[nH]c(=O)c1C (stereo not given),53,> 5000,3.3,–
C=CCC1(C(=O)N2CCN(C(=O)c3cc(Cc4n[nH]c(=O)c(C)c4C)ccc3F)CC2)CCCN1 (stereo not given),31,19000,1.8,–
CNC1(C(=O)N2CCN(C(=O)c3cc(Cc4n[nH]c(=O)c(C)c4C)ccc3F)CC2)CCCC1,81,> 5000,2.7,–
Cc1c(Cc2ccc(F)c(C(=O)N3CCN(C(=O)[C@]4(C)CCCN4)CC3)c2)n[nH]c(=O)c1C,780,> 40000,3.8,–
